XiGFP reactiv – X-chromosome reactivation activator; XiGFP mouse fibroblasts, % GFP-positive cells imaging, 3 d; cells co-treated with 5-aza-dC sensitizer; scaled so ellipticine positive control = 100%; activation, % at 7.58 µM; 0.055% of 360,000 active; AID 743238;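 active means mean normalized replicate activation at least 10% and every replicate at or above 10%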;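 further: 0% = median of on-plate neutral control wells and 100% = ellipticine 6 µM median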
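Material: XiGFP fibroblasts, SV40-immortalized; Buffer or medium: DMEM containing 5-aza-dC; Compound dosing: single point; Times: 3 days compound exposure.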
dFosB act-1 – activators of mouse delta FosB homodimer; P13346; purified delta FosB, TAMRA-CDK5 oligo fluorescence polarization; percent of positive-control signal above neutral wells; activation, % at 25 µM; 0.99% of 340,000 active; AID 493131;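 active means mean activation above about 17%, with every replicate also reaching it, limit read from the data, passing the limit was not always enough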
PvdQ inh – P. aeruginosa PvdQ acylase inhibition | purified PvdQ acylase, fluorescence plate reader | inhibition, % at 10 µM | 0.063% of 340,000 active | AID 488965; in the data active means inhibition above about 30%, passing the limit was not always enough;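 further: 0% = vehicle neutral wells and 100% = reference inhibitor wells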
SR-BI uptake up – enhances SR-BI lipid uptake from DiI-HDL. 0.096% of 320,000 active. AID 504775. CHO ldlA[mSR-BI] cells, DiI-HDL uptake fluorescence, 3 h; 100 = double the neutral-control signal. activation, % at 12.5 µM;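 active means mean replicate activation of at least 60% and every replicate at or above 60%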;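 further: 0% = median plate neutral-control signal and 100% = twice that signal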
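System: LDL receptor-deficient CHO ldlA cells overexpressing murine SR-BI | Timing: 3 h uptake period with compound, 37 °C | Medium: HEPES-buffered (25 mM, pH 7.4) F12 plus 0.5% BSA | Dosing: Single-point compound dose | Signal: Bottom-read fluorescence, 550/595 nm | Read-out: Retained DiI signal reflecting DiI-HDL uptake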
SR-BI HDL uptake – blocks mouse SR-BI lipid uptake from DiI-HDL. Q61009. ldlA[mSR-BI] CHO cells, DiI-HDL uptake fluorescence, 3 h. inhibition, % at 12.5 µM. 0.96% of 320,000 active. AID 488896;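 active means mean replicate inhibition of at least 70% and a set share of replicates each scoring 70 or more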;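 further: 0% = median of neutral control wells and 100% = median of positive control wells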
Ecoli rRNA inh – inhibits bacterial ribosomal RNA function over humanized ribosomes | GFP signal change (wild-type ribosome), % (no concentration beside the values) | AID 720706 | E. coli WT GFP vs humanized-ribosome RFP mutants, fluorescence, 24 h; stronger effect = lower value; DMSO median 0, no signal -100 | 1.6% of 350,000 active;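 active means significant combined selectivity score with lowered wild-type GFP, culture density cut under 30%, mutant RFP and density less affected; inactive means any of these conditions unmet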
dFosB act-2 – delta FosB (mouse) homodimer activation; shares compounds with dFosB act-1; purified delta FosB, TAMRA-CDK5 oligo fluorescence polarization; normalised: neutral wells 0, positive control 100; activation, % at 24.9 µM; 2,400 tested, under 10 active;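 active means highest replicate activation at or above 34% and every replicate reaching that threshold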;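 further: higher polarization means more probe DNA bound by delta FosB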
* hit, by the source's call; · = no result shown. This is a sample that favours compounds with a hit; in the whole collection about 2.6% have one here.

SMILES	XiGFP reactiv	dFosB act-1	PvdQ inh	SR-BI uptake up	SR-BI HDL uptake	Ecoli rRNA inh	dFosB act-2
CCCCNC(=O)C1CCC(CNc2nc(=S)[nH]c3ccccc23)CC1 (stereo not given)	0	-3	-9	1	-1	7	·
COc1ccc(N(C(=O)CNC(=O)c2ccco2)C(C(=O)NC2CCCCC2)c2ccco2)cc1 (stereo not given)	·	-8	9	26	-26	·	·
N#Cc1c(SCC(=O)Nc2ccccc2)nsc1SCC(=O)Nc1ccccc1	0	25*	-6	14	-14	6	0
O=C(/C=C/c1ccc(Cl)cc1)Nc1nccs1	0	23*	-5	-19	19	8	0
COc1cccc(CN2CC(C(=O)N3CCCC3)CCC2=O)c1 (stereo not given)	0	6	-8	2	-2	3	·
COc1ccc(-c2cc(C(F)(F)F)nc(SCC(=O)Nc3sc4c(c3C#N)CCC4)n2)cc1	·	-2	-3	-66	66	-13	·
O=C(NNc1ccccc1[N+](=O)[O-])Nc1ccc(Cl)c(Cl)c1	0	29*	12	-19	19	-34	5
O=S(=O)(Nc1ccc2c(c1)nc1n2CCN(Cc2ccccc2)C1)c1ccccc1	·	24*	2	-12	12	·	-3
CN(CC(=O)Nc1ccc(Cl)c(C(F)(F)F)c1)C(=O)/C=C/c1cccs1	-1	29*	2	8	-8	-1	0
O=C(/C=C/c1ccc2c(c1)OCO2)Nc1nc2ccc(F)cc2s1	0	30*	-2	·	·	4	3
COc1ccc(CN(C)CC(O)COc2ccc(-c3ccccc3)cc2)cc1OC (stereo not given)	0	19*	-3	-24	24	-4	-8
CCOC(=O)Cc1csc(NC(=O)Cc2ccc(Br)cc2)n1	0	0	-4	14	-14	-25	·
COc1ccc(/C=N/NC(=O)c2cc3c(ccc4ccccc43)o2)cc1OC	0	77*	-5	7	-7	-37	5
CC(=O)Nc1ccc(NC(=O)c2ccc(NS(=O)(=O)c3cc(C(C)(C)C)cc(C)c3C)cc2)cc1	0	54*	-6	18	-18	18	9
COc1cc(OC)cc(C(=O)N=c2sc3ccccc3n2C)c1	0	-18	-8	-61	61	12	·
Cc1cccc(C(=O)OCC(=O)c2c(C)[nH]c3ccccc23)c1O	0	28*	-10	-8	8	1	0
Cc1ccc2c(CC(=O)N3CCN(S(=O)(=O)c4cccs4)CC3)coc2c1	·	-9	-10	4	-4	·	·
COCC(=O)N(C)C[C@H]1Oc2ncc(-c3ccccc3C)cc2C(=O)N([C@H](C)CO)C[C@H]1C	-1	·	·	·	·	3	·
COc1cc2c(cc1OC)C(C(=O)N1CCCCC1)C(c1ccccc1F)N(C)C2=O (stereo not given)	·	-8	-9	11	-11	·	·
CCN(CC)S(=O)(=O)c1cccc(C(=O)N/N=C/c2ccc(O)c(O)c2O)c1	1	-11	4	-1	1	·	·
CC(C)C1CC(CCNCc2ccc(N(C)C)cc2)(c2ccccc2)CCO1 (stereo not given)	0	0	-14	-4	4	-37	·
COc1ccc(C)cc1NC(=O)CCNC(=O)Cn1ccc2ccccc2c1=O	1	22*	-8	-1	1	5	3
NC(N)=NS(=O)(=O)c1ccc(NC(=S)NC(=O)/C=C/c2ccc(F)cc2)cc1	0	-8	8	-7	7	5	·
O=c1cnc2ccccc2n1Cc1ccccc1C(F)(F)F	0	-8	26	-12	12	-2	·

Screening results from PubChem.
